{"source": "ChEMBL document CHEMBL4251745", "about": "“The Notch Inhibitors Isolated from Nerium indicum” (J Nat Prod, 2018)", "key": {"[1]": {"target": "Neurogenic locus notch homolog protein 1 (Mus musculus, UniProt Q01705)", "sequence (Q01705 whole entry, the tested form may be a part)": "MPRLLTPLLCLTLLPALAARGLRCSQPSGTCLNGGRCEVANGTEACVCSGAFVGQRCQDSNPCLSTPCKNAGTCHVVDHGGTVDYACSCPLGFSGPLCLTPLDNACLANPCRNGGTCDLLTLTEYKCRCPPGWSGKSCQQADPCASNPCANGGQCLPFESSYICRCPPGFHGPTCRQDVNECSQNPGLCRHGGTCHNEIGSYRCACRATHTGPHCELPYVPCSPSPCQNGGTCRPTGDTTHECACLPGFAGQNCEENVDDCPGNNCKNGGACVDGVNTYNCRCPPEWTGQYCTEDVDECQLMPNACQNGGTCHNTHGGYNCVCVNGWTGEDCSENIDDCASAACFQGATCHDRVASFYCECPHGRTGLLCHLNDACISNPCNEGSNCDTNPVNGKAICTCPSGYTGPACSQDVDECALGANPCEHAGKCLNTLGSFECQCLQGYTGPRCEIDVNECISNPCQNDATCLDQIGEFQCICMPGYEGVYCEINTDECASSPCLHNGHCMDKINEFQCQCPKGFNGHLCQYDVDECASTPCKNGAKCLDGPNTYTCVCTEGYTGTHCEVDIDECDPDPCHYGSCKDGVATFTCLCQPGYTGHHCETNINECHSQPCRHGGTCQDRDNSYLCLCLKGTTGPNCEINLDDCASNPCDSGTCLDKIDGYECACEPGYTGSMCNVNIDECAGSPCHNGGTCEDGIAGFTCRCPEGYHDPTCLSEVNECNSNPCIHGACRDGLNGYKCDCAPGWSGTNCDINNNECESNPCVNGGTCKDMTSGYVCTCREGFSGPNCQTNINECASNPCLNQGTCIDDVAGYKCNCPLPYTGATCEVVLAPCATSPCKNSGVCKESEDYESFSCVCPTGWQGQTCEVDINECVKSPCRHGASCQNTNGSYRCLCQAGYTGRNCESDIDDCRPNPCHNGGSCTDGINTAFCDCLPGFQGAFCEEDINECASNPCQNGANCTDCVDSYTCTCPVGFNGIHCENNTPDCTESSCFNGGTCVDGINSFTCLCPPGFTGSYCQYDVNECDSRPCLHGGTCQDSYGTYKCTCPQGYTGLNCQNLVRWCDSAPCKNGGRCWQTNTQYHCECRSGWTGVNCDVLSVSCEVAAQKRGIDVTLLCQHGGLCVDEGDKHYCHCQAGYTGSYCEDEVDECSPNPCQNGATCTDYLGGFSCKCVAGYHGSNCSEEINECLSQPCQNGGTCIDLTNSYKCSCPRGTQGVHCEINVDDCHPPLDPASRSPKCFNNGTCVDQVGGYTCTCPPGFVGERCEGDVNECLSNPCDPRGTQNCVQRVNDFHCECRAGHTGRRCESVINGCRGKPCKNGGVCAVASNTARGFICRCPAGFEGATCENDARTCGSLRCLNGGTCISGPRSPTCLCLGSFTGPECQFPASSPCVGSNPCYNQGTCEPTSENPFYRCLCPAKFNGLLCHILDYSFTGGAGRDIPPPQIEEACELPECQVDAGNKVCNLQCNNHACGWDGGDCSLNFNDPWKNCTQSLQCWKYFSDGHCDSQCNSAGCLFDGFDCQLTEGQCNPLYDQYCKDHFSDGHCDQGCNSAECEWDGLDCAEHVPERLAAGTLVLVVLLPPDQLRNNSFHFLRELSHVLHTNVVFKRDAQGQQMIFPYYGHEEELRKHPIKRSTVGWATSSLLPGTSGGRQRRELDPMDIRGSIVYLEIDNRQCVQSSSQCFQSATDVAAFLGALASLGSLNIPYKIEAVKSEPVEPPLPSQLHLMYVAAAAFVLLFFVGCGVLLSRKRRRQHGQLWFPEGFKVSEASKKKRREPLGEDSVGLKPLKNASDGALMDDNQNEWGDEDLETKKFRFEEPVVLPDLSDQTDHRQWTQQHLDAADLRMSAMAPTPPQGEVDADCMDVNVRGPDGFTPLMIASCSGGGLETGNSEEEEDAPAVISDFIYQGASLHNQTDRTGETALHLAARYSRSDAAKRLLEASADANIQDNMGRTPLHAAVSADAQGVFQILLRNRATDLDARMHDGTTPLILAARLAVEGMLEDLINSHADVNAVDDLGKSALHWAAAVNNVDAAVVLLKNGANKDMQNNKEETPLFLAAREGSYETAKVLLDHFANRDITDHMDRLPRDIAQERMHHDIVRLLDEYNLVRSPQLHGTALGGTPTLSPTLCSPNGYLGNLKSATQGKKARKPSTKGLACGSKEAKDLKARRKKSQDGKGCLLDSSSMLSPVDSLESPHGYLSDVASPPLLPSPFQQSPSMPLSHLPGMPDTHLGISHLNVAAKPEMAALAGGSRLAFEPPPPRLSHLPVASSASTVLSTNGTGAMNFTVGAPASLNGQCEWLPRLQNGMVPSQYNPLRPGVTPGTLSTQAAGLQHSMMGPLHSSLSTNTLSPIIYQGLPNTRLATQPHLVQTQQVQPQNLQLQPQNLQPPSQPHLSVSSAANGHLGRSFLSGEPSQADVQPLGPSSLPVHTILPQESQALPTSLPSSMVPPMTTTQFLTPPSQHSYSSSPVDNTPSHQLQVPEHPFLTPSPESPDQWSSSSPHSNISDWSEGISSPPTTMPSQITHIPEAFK", "test": "Inhibition of recombinant mouse N-terminal FLAG-tagged Notch1 (1704 to 2531 residues) expressed in human LS174T cells assessed as reduction in doxycycline-induced NICD expression after 12 hrs by Bright-Glo luciferase reporter gene assay", "format": "cell-based", "how_it_was_run": "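LS174T cells stably carrying a luciferase reporter under 12× RBP-J sites (β-globin promoter), 2 × 10^4 per well. After 12 h, doxycycline 50 ng/mL for 12 h induced Notch1(1704–2531). Then dox-free medium with compound, 0.1% DMSO, 12 h at 37 °C. Read by Bright-Glo luminescence, n = 3, with parallel FMCA viability.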"}, "[2]": {"target": "Neurogenic locus notch homolog protein 1 (Homo sapiens) (UniProt P46531)", "sequence (P46531 whole entry)": "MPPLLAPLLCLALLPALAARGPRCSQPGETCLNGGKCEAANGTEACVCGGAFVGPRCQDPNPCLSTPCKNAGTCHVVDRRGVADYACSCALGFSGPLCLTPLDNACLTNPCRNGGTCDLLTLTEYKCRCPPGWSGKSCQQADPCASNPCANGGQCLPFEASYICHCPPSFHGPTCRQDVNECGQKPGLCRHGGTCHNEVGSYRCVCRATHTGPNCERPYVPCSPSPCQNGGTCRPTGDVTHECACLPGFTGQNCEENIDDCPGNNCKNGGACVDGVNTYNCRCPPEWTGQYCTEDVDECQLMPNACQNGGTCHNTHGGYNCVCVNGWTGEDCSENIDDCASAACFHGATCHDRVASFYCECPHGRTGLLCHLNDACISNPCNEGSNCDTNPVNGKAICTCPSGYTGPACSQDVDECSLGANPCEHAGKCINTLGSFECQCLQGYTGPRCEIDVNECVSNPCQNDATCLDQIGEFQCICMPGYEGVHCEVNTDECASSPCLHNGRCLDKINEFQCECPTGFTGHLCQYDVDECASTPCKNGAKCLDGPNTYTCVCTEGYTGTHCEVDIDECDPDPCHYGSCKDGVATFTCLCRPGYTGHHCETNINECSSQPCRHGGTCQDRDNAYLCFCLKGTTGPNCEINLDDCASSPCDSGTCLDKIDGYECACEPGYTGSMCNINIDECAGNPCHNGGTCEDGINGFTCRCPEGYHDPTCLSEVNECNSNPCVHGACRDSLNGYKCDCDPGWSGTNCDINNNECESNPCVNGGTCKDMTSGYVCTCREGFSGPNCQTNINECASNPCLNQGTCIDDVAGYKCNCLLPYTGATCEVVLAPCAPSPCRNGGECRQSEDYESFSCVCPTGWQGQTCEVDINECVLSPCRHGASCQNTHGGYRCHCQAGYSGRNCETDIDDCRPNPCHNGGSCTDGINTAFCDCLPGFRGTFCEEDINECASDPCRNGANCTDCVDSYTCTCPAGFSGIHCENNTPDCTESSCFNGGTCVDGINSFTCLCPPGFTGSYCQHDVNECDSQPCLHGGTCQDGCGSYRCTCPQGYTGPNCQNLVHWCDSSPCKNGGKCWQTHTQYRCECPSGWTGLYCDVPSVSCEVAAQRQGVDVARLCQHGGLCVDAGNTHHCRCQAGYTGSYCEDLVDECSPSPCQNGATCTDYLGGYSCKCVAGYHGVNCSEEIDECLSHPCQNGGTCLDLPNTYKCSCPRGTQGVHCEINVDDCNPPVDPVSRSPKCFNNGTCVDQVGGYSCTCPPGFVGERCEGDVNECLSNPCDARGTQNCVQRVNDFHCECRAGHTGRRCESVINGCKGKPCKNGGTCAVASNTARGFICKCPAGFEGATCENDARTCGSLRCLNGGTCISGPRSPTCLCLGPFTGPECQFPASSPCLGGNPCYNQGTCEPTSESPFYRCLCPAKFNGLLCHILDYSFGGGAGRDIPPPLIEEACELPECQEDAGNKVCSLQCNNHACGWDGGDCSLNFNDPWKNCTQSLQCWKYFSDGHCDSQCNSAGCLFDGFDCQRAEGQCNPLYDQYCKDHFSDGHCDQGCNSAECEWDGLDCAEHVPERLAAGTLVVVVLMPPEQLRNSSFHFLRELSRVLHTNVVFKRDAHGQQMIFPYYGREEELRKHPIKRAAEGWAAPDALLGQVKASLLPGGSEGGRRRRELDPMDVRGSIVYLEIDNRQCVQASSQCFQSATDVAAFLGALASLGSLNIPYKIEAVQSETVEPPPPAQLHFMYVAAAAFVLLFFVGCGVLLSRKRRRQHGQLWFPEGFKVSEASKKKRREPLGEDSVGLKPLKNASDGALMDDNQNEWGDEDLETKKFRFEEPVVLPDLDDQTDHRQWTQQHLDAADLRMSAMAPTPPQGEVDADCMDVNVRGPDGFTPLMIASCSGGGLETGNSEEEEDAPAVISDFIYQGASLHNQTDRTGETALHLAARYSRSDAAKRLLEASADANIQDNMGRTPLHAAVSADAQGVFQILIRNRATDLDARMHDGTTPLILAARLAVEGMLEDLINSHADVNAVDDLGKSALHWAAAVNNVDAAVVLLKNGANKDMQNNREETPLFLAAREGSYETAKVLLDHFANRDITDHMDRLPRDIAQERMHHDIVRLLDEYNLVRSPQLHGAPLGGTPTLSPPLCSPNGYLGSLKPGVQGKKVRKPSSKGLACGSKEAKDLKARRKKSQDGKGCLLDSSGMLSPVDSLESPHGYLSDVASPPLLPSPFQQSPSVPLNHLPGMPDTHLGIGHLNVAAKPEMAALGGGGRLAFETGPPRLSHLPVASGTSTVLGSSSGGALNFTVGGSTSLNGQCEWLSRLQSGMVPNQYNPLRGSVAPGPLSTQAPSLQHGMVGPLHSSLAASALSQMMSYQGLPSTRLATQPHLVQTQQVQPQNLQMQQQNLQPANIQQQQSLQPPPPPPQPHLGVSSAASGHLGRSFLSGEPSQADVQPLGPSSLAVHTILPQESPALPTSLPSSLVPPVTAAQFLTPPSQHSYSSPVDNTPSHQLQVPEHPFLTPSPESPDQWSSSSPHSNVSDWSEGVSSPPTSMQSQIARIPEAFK", "test": "Inhibition of Notch1 in human HPBALL cells assessed as reduction in NICD expression after 72 hrs by Western blot analysis", "format": "cell-based", "how_it_was_run": "(§1)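 HPB-ALL cells at 5 × 10^5 per 6 cm dish in RPMI-1640/10% FBS containing a range of compound concentrations, 72 h at 37 °C. Lysates run on SDS-PAGE and PVDF; probed with anti-HES1 or anti-cleaved Notch1 (Val1744) for NICD, β-actin control, ECL read-out.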"}, "HPBALL [3]": {"test_system": "HPBALL", "test": "Cytotoxicity against human HPBALL cells after 72 hrs by alamar blue dye based fluorescence assay", "format": "functional, cell-based", "how_it_was_run": "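HPB-ALL T-ALL cells at 1 × 10^4 per well in RPMI-1640 with 10% FBS and penicillin/streptomycin. Compound added at seeding over a concentration range; 72 h at 37 °C. AlamarBlue then added for 4 h and fluorescence read to give viability.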"}, "[4]": {"target": "Neurogenic locus notch homolog protein 1 (Homo sapiens) (UniProt P46531)", "test": "Inhibition of Notch1 in human HPBALL cells assessed as reduction in NICD expression at 0.5 uM after 12 hrs by Western blot analysis", "format": "cell-based"}, "[5]": {"target": "Neurogenic locus notch homolog protein 1 (Homo sapiens) (UniProt P46531)", "test": "Inhibition of Notch1 in human HPBALL cells assessed as reduction in HES1 expression after 72 hrs by Western blot analysis", "format": "cell-based", "how_it_was_run": "as §1"}, "HEK293": {"test_system": "HEK293", "test": "Cytotoxicity against HEK293 cells after 72 hrs by fluorescence assay", "format": "cell-based", "conditions": "Homo sapiens, HEK293, 72 h", "how_it_was_run": "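HEK293 cells at 1 × 10^4 per well in DMEM with 10% FBS and penicillin/streptomycin. Pre-incubated 24 h at 37 °C, then medium replaced with fresh medium holding a range of compound concentrations. Exposed 72 h; medium removed and proliferation read by fluorometric microculture cytotoxicity assay (FMCA).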"}, "[6]": {"target": "Neurogenic locus notch homolog protein 1 (Mus musculus) (UniProt Q01705)", "sequence (Q01705 whole entry, the tested form may be a part)": "as the sequence (Q01705 whole entry, the tested form may be a part) above", "test": "Inhibition of doxycycline-induced recombinant mouse N-terminal FLAG-tagged Notch1 (1704 to 2531 residues) activation expressed in human LS174T cells assessed as reduction in Hes1 level at 0.05 to 0.3 uM after 12 hrs by Western blot analysis", "format": "cell-based", "how_it_was_run": "(§2)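 LS174T Notch assay cells at 1 × 10^6 per 6 cm dish, 12 h at 37 °C, then doxycycline 50 ng/mL for 12 h to induce FLAG-Notch1(1704–2531). Switched to fresh medium with compound for 12 h. Lysates probed by western blot with anti-FLAG, anti-cleaved Notch1 (Val1744), anti-HES1 or anti-HES5, β-actin control.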"}, "[7]": {"target": "Neurogenic locus notch homolog protein 1 (Mus musculus) (UniProt Q01705)", "test": "Inhibition of doxycycline-induced recombinant mouse N-terminal FLAG-tagged Notch1 (1704 to 2531 residues) activation expressed in human LS174T cells assessed as reduction in NCID expression at 0.5 uM after 12 hrs in presence of proteasome inhibitor MG132 by Western blot analysis", "format": "cell-based"}, "HPBALL [8]": {"test_system": "HPBALL", "test": "Effect on Notch1 mRNA expression in human HPBALL cells at 0.1 to 0.5 uM measured after 12 hrs", "format": "functional, cell-based"}, "[9]": {"target": "Neurogenic locus notch homolog protein 1 (Mus musculus) (UniProt Q01705)", "test": "Inhibition of doxycycline-induced recombinant mouse N-terminal FLAG-tagged Notch1 (1704 to 2531 residues) activation expressed in human LS174T cells assessed as reduction in NCID expression after 12 hrs by Western blot analysis", "format": "cell-based", "how_it_was_run": "as §2"}, "[10]": {"target": "Neurogenic locus notch homolog protein 1 (Mus musculus) (UniProt Q01705)", "test": "Inhibition of doxycycline-induced recombinant mouse N-terminal FLAG-tagged Notch1 (1704 to 2531 residues) activation expressed in human LS174T cells assessed as reduction in Hes5 level at 0.05 to 0.3 uM after 12 hrs by Western blot analysis", "format": "cell-based", "how_it_was_run": "as §2"}, "HPBALL [11]": {"test_system": "HPBALL", "test": "Down regulation of Notch1 expression in human HPBALL cells at 0.5 uM after 12 hrs in presence of proteasome inhibitor MG132 by Western blot analysis", "format": "functional, cell-based", "how_it_was_run": "(§3)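 HPB-ALL cells at 1 × 10^6 per 6 cm dish, treated 12 h at 37 °C with compound plus proteasome inhibitor MG132 (18.5 μM). Lysates blotted on PVDF, probed for cleaved Notch1 (Val1744)/NICD with β-actin loading control, ECL detection.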"}, "[12]": {"target": "Neurogenic locus notch homolog protein 1 (Homo sapiens) (UniProt P46531)", "test": "Inhibition of Notch1 in human HPBALL cells assessed as reduction in NICD expression at 0.5 uM after 12 hrs in presence of proteasome inhibitor MG132 by Western blot analysis", "format": "cell-based", "how_it_was_run": "as §3"}, "HPBALL [13]": {"test_system": "HPBALL", "test": "Down regulation of Notch1 expression in human HPBALL cells at 0.5 uM after 12 hrs by Western blot analysis", "format": "functional, cell-based"}, "LS174T": {"test_system": "LS174T", "test": "Inhibition of doxycycline-induced Notch1 (1704 to 2531 residues) expression in human LS174T cells after 12 hrs by Western blot analysis", "format": "functional, cell-based", "how_it_was_run": "as §2"}}, "note": "Calls of active or inactive are those of the source. No cut-off for these calls is given here."}
{"smiles": "CO[C@@H]1C[C@H](O[C@H]2CC[C@@]3(C)[C@H](CC[C@]4(O)[C@@H]3CC[C@]3(C)[C@@H](C5=CC(=O)OC5)CC[C@@]34O)C2)O[C@H](C)[C@@H]1O", "values": [{"measurement": "IC50", "setting": "[1]; ls174t", "result": "Not Active"}]}
{"smiles": "CO[C@H]1C[C@H](O[C@H]2CC[C@@]3(C)[C@H](CC[C@@H]4[C@@H]3CC[C@]3(C)[C@@H](C5=CC(=O)OC5)[C@@H](OC(C)=O)C[C@]43O)C2)O[C@@H](C)[C@@H]1O", "note": "[OLEANDRIN]", "values": [{"measurement": "inhibition", "setting": "[2]", "result": "Dose-dependent effect"}, {"measurement": "IC50", "setting": "HPBALL [3]", "result": 14, "unit": "nM"}, {"measurement": "IC50", "setting": "[1]; read-out: IC50", "result": 120, "unit": "nM"}, {"measurement": "inhibition", "setting": "[4]", "result": "Active"}, {"measurement": "inhibition", "setting": "[5]", "result": "Dose-dependent effect"}, {"measurement": "IC50", "setting": "HEK293", "result": 28, "unit": "nM"}, {"measurement": "inhibition", "setting": "[6]", "result": "Active"}, {"measurement": "inhibition", "setting": "[7]", "result": "inactive"}, {"measurement": "Activity", "setting": "HPBALL [8]", "result": "inactive"}, {"measurement": "inhibition", "setting": "[9]", "result": "Dose-dependent effect"}, {"measurement": "inhibition", "setting": "[10]", "result": "Active"}, {"measurement": "Activity", "setting": "HPBALL [11]", "result": "Active"}, {"measurement": "inhibition", "setting": "[12]", "result": "inactive"}, {"measurement": "Activity", "setting": "HPBALL [13]", "result": "Active"}, {"measurement": "inhibition", "setting": "LS174T", "result": "Dose-dependent effect"}]}
{"smiles": "CO[C@@H]1C[C@H](O[C@H]2CC[C@@]3(C)[C@H](CC[C@@H]4[C@@H]3CC[C@]3(C)[C@@H](C5=CC(=O)OC5)CC[C@]43O)C2)O[C@H](C)[C@@H]1O", "values": [{"measurement": "IC50", "setting": "[1]; read-out: IC50", "result": 4200, "unit": "nM"}]}
{"smiles": "CO[C@H]1C[C@H](O[C@H]2CC[C@@]3(C)[C@H](CC[C@@H]4[C@@H]3CC[C@]3(C)[C@@H](C5=CC(=O)OC5)[C@@H](O)C[C@]43O)C2)O[C@@H](C)[C@@H]1O", "values": [{"measurement": "IC50", "setting": "[1]; read-out: IC50", "result": 2500, "unit": "nM"}]}
{"smiles": "CO[C@H]1C[C@H](O[C@H]2CC[C@@]3(C)[C@H](CC[C@@H]4[C@@H]3CC[C@]3(C)[C@@H](C5=CC(=O)OC5)CC[C@]43O)C2)O[C@@H](O)[C@@H]1O", "values": [{"measurement": "IC50", "setting": "[1]; read-out: IC50", "result": 2700, "unit": "nM"}]}
{"smiles": "C[C@]12CC[C@H](O)C[C@H]1CC[C@@H]1[C@@H]2CC[C@]2(C)[C@@H](C3=CC(=O)OC3)CC[C@]12O", "note": "[DIGITOXIGENIN]", "values": [{"measurement": "IC50", "setting": "[1]; ls174t", "result": "Not Active"}]}
{"smiles": "CO[C@@H]1C[C@H](O[C@H]2CC[C@@]3(C)[C@H](CC[C@@H]4[C@@H]3CC[C@]3(C)[C@@H](C5=CC(=O)OC5)[C@@H](OC(C)=O)C[C@]43O)C2)O[C@H](C)[C@@H]1O", "values": [{"measurement": "IC50", "setting": "[1]; read-out: IC50", "result": 2700, "unit": "nM"}]}
{"smiles": "CO[C@@H]1C[C@H](O[C@H]2CC[C@@]3(C)[C@H](CC[C@@H]4[C@@H]3CC[C@]3(C)C(C5=CC(=O)OC5)=CC[C@]43O)C2)O[C@H](C)[C@@H]1O", "values": [{"measurement": "IC50", "setting": "[1]; ls174t", "result": "Not Active"}]}
